The text below walks through data of ChEMBL document CHEMBL1681757, “Discovery of potent dipeptidyl peptidase IV inhibitors derived from β-aminoamides bearing substituted [1,2,3]-triazolopiperidines for the treatment of type 2 diabetes” (Bioorg Med Chem Lett, 2011).

Data set [1] can be described thus: Cmax in rat at 20 mg/kg, po. To be noted: in vivo. The data set is classed as ADME, organism-based. Also noted: dose 20 mg/kg, route oral. The procedure, abridged: (§1)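 Healthy male rats (200–220 g), four per group, dosed orally at 20 mg/kg. Plasma exposure parameters derived: Cmax, Tmax, terminal half-life after oral dosing, and area under the concentration curve.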

Data set [2] can be described thus: Tmax in rat at 20 mg/kg, po. Particulars: in vivo. It is filed as ADME, organism-based. Further details: dose 20 mg/kg, route oral. The gist of the method:
as §1

Data set [3] is described as follows: Terminal half life in rat at 20 mg/kg, po. It is filed as ADME, organism-based. Also noted: dose 20 mg/kg, route oral. Particulars: in vivo, read-out: beta t1/2 (converted). The procedure, abridged: as §1
Data set [4] can be described thus: AUC (0 to t) in rat at 20 mg/kg, po. The data set is classed as ADME, organism-based. Also noted: dose 20 mg/kg, route oral. Particulars: plasma. The procedure, abridged:
as §1

Data set [5] is filed under the species Mus musculus. The experiment in a line: animal or person. Particulars: ICR, Blood, po, 1 h, read-out: INH.
The species entered for data set [6] is Mus musculus. The experiment in a line: animal or person. Particulars: ICR, Blood, po, 1 h, read-out: INH. This is another data set of the same source.

For orientation: Cmax means the peak of the concentration-time curve. The term Tmax denotes the time from dosing to the highest level. What is called AUC(0-t) is the area under the concentration-time curve up to a stated or last time point. Low readings indicate less exposure, high ones more exposure. On to `Cl.N[C@@H](CC(=O)N1CCn2nnc(C(F)F)c2C1)Cc1cc(F)c(F)cc1F`, for which the Cmax in data set [1] is 695 ng/mL. Besides, the time of peak concentration (Tmax) in data set [2] was 1 h. For the same molecule, the half-life in data set [3] is 2.27 h. This molecule had an area under the curve AUC(0-t) in data set [4] of 2520 ng·h/mL.
For the molecule `N[C@@H](CC(=O)N1CCn2nnc(C(F)(F)F)c2C1)Cc1cc(F)c(F)cc1F.O=C(O)/C=C/C(=O)O`, the maximum concentration (Cmax) in data set [1] was determined as 965 ng/mL. For the same molecule, the Tmax in data set [2] was 0.88 h. Further, the half-life in data set [3] is 2.53 h. Further, the AUC(0-t) in data set [4] was determined as 4560 ng·h/mL. The inhibition in vivo at 3 mg/kg in data set [5] was determined as 19%. For the same molecule, the inhibition in vivo at 10 mg/kg in data set [6] was determined as 27%.
`Cl.NC(=O)c1nnn2c1CN(C(=O)C[C@H](N)Cc1cc(F)c(F)cc1F)CC2` yielded a Cmax in data set [1] of 231 ng/mL. The time to peak (Tmax) in data set [2] was found to be 0.63 h. In addition, in data set [3], the half-life is 2.23 h. In data set [4], the area under the curve AUC(0-t) was 871 ng·h/mL.
Take `Cl.N[C@@H](CC(=O)N1CCn2nnc(-c3ccc(C(=O)O)cc3)c2C1)Cc1cc(F)c(F)cc1F`: the maximum concentration (Cmax) in data set [1] was found to be 600 ng/mL. Also, the Tmax in data set [2] was determined as 0.38 h. Moreover, the half-life in data set [3] was 2.18 h. In data set [4], this molecule gave an AUC(0-t) of 1130 ng·h/mL.
`N[C@@H](CC(=O)N1CCn2nnc(-c3ccccn3)c2C1)Cc1cc(F)c(F)cc1F.O=C(O)/C=C/C(=O)O`: the maximum concentration (Cmax) in data set [1] was 484 ng/mL. Further, the Tmax in data set [2] came to 1.38 h. Also, the half-life in data set [3] is 2.67 h. In addition, in data set [4], the AUC(0-t) came out at 2510 ng·h/mL.
Taken in the same sequence, the figures for `Cl.N[C@@H](CC(=O)N1CCn2nnc(-c3ccco3)c2C1)Cc1cc(F)c(F)cc1F` were 255 ng/mL, 1 h, 1.87 h and 730 ng·h/mL.
As for `N[C@@H](CC(=O)N1CCn2nnc(-c3cnco3)c2C1)Cc1cc(F)c(F)cc1F.O=C(O)/C=C/C(=O)O`, the concentration in data set [1] peaked (Cmax) at 475 ng/mL. For the same molecule, in data set [2], the time of peak concentration (Tmax) stood at 1.88 h. For the same molecule, in data set [3], the half-life is 1.35 h. This molecule had an AUC(0-t) in data set [4] of 1640 ng·h/mL.
